Converted amounts (≈) assume the structure as drawn.
Experiments:
[1] = system: Mycobacterium tuberculosis; test: Antimycobacterial activity against wild type Mycobacterium tuberculosis H37Rv NRP-2 stage after 3 weeks under anaerobic condition; type: functional
Summary of the method: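 Early-log Mtb in glycerol-free Dubos broth diluted 100-fold, sealed tubes (headspace ratio 0.5), stirred 180 rpm 20 days to NRP-2 (methylene blue reference). Cells exposed to two-fold drug dilutions (1.95-500 μM) with DMSO control, anaerobically at 37°C for 7 days. Washed thrice, serially diluted, spotted on 7H11 agar; after 3 weeks at 37°C, MAC = 90% reduction in visible growth.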

[2] = system: Mycobacterium tuberculosis; test: Antimycobacterial activity against wild type Mycobacterium tuberculosis H37Rv ATCC 27294 after 2 weeks; type: functional; details: 336 h
Summary of the method: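 Aerobic MIC99: Mtb H37Rv grown to OD 0.5 in 7H9 broth with 0.05% Tween 80, 0.2% glycerol, ADC; diluted 1:1000. Compounds from DMSO stocks, 2-fold series giving 8 dilutions (1000 μM – 7.8 μM). 2 weeks at 37°C, growth read macroscopically; MIC99 = concentration preventing 99% growth. Three independent determinations.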

[3] = system: Mycobacterium tuberculosis; test: Ratio of Kcat/Km for Mycobacterium tuberculosis F420-dependent nitroreductase by Michaelis-Menten equation; set-up: unit not given here
Summary of the method: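 MBP-tagged Rv3547 (Ddn) expressed in E. coli (300 μM IPTG, 37 °C), amylose-affinity purified. F420H2 made enzymatically with Mtb FGD1, which was heat-inactivated (55°C, 15 min) and removed by ultrafiltration. Reactions in phosphate buffer pH 7.4, 50 μM F420, 0.6 μM enzyme, varying nitroimidazole concentrations, 25°C. Initial rates from absorbance gain at 400 nm (ε400 = 25.71 mM−1 cm−1).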

| Compound | MAC [1] | MIC [2] | kcat/Km [3] |
| --- | --- | --- | --- |
| FC(F)(F)Oc1ccc(CO[C@@H]2COc3nccn3C2)cc1 | >500 µM | > 160 µM | – |
| O=[N+]([O-])c1cnc2n1C[C@@H](O)CC2 | >100 µM | > 100 µM | – |
| O=[N+]([O-])c1cn2c(n1)C=C[C@@H](OCc1ccc(OC(F)(F)F)cc1)C2 | 62.5 µM | 25 µM (≈ 8.88 µg/mL) | 0.0476 |
| Cc1nc([N+](=O)[O-])cn1CCOCc1ccc(OC(F)(F)F)cc1 | >500 µM | > 145 µM | – |
| COc1ncc([N+](=O)[O-])n1CCO | >500 µM | > 100 µM | – |
| O=[N+]([O-])c1cn2c(n1)OC[C@@H](OCc1ccc(OC(F)(F)F)cc1)C2 [PRETOMANID] | 8 µM | 0.8 µM (≈ 0.287 µg/mL) | 0.145 |
| COc1nc([N+](=O)[O-])cn1CCOCc1ccc(OC(F)(F)F)cc1 | 250 µM | 6.25 µM (≈ 2.26 µg/mL) | 0.03 |
| Cc1nc([N+](=O)[O-])cn1CCO | >500 µM | > 300 µM | – |
| O=[N+]([O-])c1cnc2n1C[C@H](O)CO2 | 125 µM | 12.5 µM (≈ 2.31 µg/mL) | 0.003 |
| O=[N+]([O-])c1cn2c(n1)OC[C@@H](O)C2 | 250 µM | > 100 µM | 0.005 |
| Cc1ncc([N+](=O)[O-])n1CCOCc1ccc(OC(F)(F)F)cc1 | 250 µM | > 145 µM | 0.005 |
| CO[C@@H]1COc2nc([N+](=O)[O-])cn2C1 | 250 µM | > 125 µM | 0.0079 |
| O=[N+]([O-])c1cnc2n1C[C@H](O)CC2 | >500 µM | > 100 µM | – |
| O=[N+]([O-])c1cn2c(n1)CC[C@@H](OCc1ccc(OC(F)(F)F)cc1)C2 | 250 µM | 25 µM (≈ 8.93 µg/mL) | 0.0235 |
| Cc1ncc([N+](=O)[O-])n1CCO [METRONIDAZOLE] | 62.5 µM | > 300 µM | – |
| O=[N+]([O-])c1cnc2n1C[C@H](OCc1ccc(OC(F)(F)F)cc1)CO2 | 31.25 µM | 4 µM (≈ 1.44 µg/mL) | 0.0817 |

— ChEMBL document CHEMBL1140917, “Structure-activity relationships of antitubercular nitroimidazoles. 1. Structural features associated with aerobic and anaerobic activities of 4- and 5-nitroimidazoles” (2009)
